ChEMBL document CHEMBL3351542, “Nonpeptide small molecule agonist and antagonist original leads for neuropeptide FF1 and FF2 receptors” (J Med Chem, 2014)
Each block holds one compound with its values, some of them ahead of it. Calls of active or inactive are those of the source. The calls are words filed in the database; no cut-off is given here. Square brackets hold non-standard residues; d marks the D form. Peptide text beside a SMILES is read from it. NMeF = CN[C@@H](Cc1ccccc1)C(=O)O

Columns and labels:
[1] = molecular target: T1, Neuropeptide FF receptor 2 (Homo sapiens, UniProt Q9Y5X5); test: Displacement of [3H]EYF from human NPFF2 receptor expressed in CHO cells after 1 hr by liquid scintillation counting analysis; assay type: cell-based
[2] = molecular target: T2, Neuropeptide FF receptor 1 (Homo sapiens, UniProt Q9GZQ6); test: Displacement of [3H]NPVF from human NPFF1 receptor expressed in CHO cells after 1 hr by liquid scintillation counting analysis; assay type: cell-based
Homo sapiens [3] = species: Homo sapiens; test: Selectivity ratio of Ki for human NPFF2 receptor to Ki for human NPFF1 receptor
[4] = molecular target: T1, Neuropeptide FF receptor 2; test: Displacement of [125I]EYF from human NPFF2 receptor expressed in CHO cells after 1 hr by liquid scintillation counting analysis; assay type: cell-based
How it was run: (§1)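 Competition binding on CHO membranes stably expressing hNPFF1-R ([125I]YVP) or hNPFF2-R ([125I]EYF). Ki reported as mean ± SEM of two to four experiments in duplicate.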

[5] = molecular target: T2, Neuropeptide FF receptor 1; test: Displacement of [125I]YVP from human NPFF1 receptor expressed in CHO cells after 1 hr by liquid scintillation counting analysis; assay type: cell-based; how it was run: as §1
[6] = molecular target: T2, Neuropeptide FF receptor 1; test: Antagonist activity at human NPFF1 receptor expressed in CHO cells assessed as reversal of NPVF-induced inhibition of intracellular cAMP accumulation after 10 mins by liquid scintillation counting analysis relative to control; assay type: functional, cell-based
[7] = molecular target: T2, Neuropeptide FF receptor 1; test: Agonist activity at human NPFF1 receptor expressed in CHO cells assessed as inhibition of forskolin-induced intracellular cAMP accumulation by liquid scintillation counting analysis; assay type: functional, cell-based
How it was run: (§2)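 Stably transfected CHO cells (200000) seeded overnight, labelled 1 h at 37 °C with [3H]adenine plus 0.1 μM adenine, rinsed in HEPES-Krebs-Ringer pH 7.4. Compound alone added with forskolin (20 μM in the added solution), IBMX and Ro-20 1724; 10 min at 37 °C, stopped with HCl. [3H]cAMP isolated on acid alumina columns, scintillation counted. Duplicates, two to four experiments.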

Homo sapiens [8] = species: Homo sapiens; test: Selectivity ratio of Ki for human NPFF1 receptor to Ki for human NPFF2 receptor
Homo sapiens [9] = species: Homo sapiens; test: Selectivity for human NPFF2 receptor over human NPFF1 receptor
[10] = molecular target: T1, Neuropeptide FF receptor 2; test: Antagonist activity at human NPFF2 receptor expressed in CHO cells assessed as reversal of 1DMe-induced inhibition of intracellular cAMP accumulation at 10 to 30 uM after 10 mins by liquid scintillation counting analysis relative to control; assay type: functional, cell-based
[11] = molecular target: T2, Neuropeptide FF receptor 1; test: Agonist activity at human NPFF1 receptor expressed in CHO cells assessed as inhibition of forskolin-induced intracellular cAMP accumulation up to 1 uM by liquid scintillation counting analysis; assay type: functional, cell-based; how it was run: as §2
[12] = molecular target: T2, Neuropeptide FF receptor 1; test: Partial agonist activity at human NPFF1 receptor expressed in CHO cells assessed as inhibition of forskolin-induced intracellular cAMP accumulation at >1 uM by liquid scintillation counting analysis; assay type: functional, cell-based; how it was run: as §2
[13] = molecular target: T1, Neuropeptide FF receptor 2; test: Antagonist activity at human NPFF2 receptor expressed in CHO cells assessed as inhibition of forskolin-induced intracellular cAMP accumulation at 10 to 30 uM after 10 mins by liquid scintillation counting analysis relative to control; assay type: functional, cell-based
How it was run: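 At hNPFF2 CHO cells, compound alone tested at 10 and 30 μM in the forskolin-stimulated [3H]cAMP accumulation assay (10 min, 37 °C, IBMX and Ro-20 1724 present, alumina column isolation). Read-out is % inhibition of cAMP accumulation.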

[14] = molecular target: T1, Neuropeptide FF receptor 2; test: Partial agonist activity at human NPFF2 receptor expressed in CHO cells assessed as inhibition of forskolin-induced intracellular cAMP accumulation at >1 uM by liquid scintillation counting analysis; assay type: functional, cell-based; how it was run: as §2
[15] = molecular target: T1, Neuropeptide FF receptor 2; test: Agonist activity at human NPFF2 receptor expressed in CHO cells assessed as inhibition of forskolin-induced intracellular cAMP accumulation up to 1 uM by liquid scintillation counting analysis; assay type: functional, cell-based; how it was run: as §2
[16] = molecular target: T1, Neuropeptide FF receptor 2; test: Agonist activity at human NPFF2 receptor expressed in CHO cells assessed as inhibition of forskolin-induced intracellular cAMP accumulation by liquid scintillation counting analysis; assay type: functional, cell-based
[17] = molecular target: T2, Neuropeptide FF receptor 1; test: Agonist activity at human NPFF1 receptor expressed in CHO cells at 10 uM after 60 mins by [35S-GTPgammaS] binding assay relative to control; assay type: functional, cell-based
How it was run: (§3)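 CHO cell membranes stably expressing hNPFF1-R (1.5 μg protein) or hNPFF2-R (0.7 μg). 60 min at 30 °C in 20 mM HEPES pH 7.4, 20 mM NaCl, 3 mM MgCl2, 0.1% BSA, saponin, GDP 0.1 μM (NPFF1) or 1 μM (NPFF2), 0.066 nM [35S]GTPγS; filtration, scintillation counting. Compound at 10 μM; % stimulation over basal, compared with 1DMe 10 μM. Two–four experiments in duplicate.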

[18] = molecular target: T1, Neuropeptide FF receptor 2; test: Agonist activity at human NPFF2 receptor expressed in CHO cells at 10 uM after 60 mins by [35S-GTPgammaS] binding assay relative to control; assay type: functional, cell-based; how it was run: as §3
[19] = molecular target: T1, Neuropeptide FF receptor 2; test: Antagonist activity at human NPFF2 receptor expressed in CHO cells assessed as reversal of 1DMe-induced inhibition of intracellular cAMP accumulation after 10 mins by liquid scintillation counting analysis relative to control; assay type: functional, cell-based

T2 sequence (Q9GZQ6 whole entry): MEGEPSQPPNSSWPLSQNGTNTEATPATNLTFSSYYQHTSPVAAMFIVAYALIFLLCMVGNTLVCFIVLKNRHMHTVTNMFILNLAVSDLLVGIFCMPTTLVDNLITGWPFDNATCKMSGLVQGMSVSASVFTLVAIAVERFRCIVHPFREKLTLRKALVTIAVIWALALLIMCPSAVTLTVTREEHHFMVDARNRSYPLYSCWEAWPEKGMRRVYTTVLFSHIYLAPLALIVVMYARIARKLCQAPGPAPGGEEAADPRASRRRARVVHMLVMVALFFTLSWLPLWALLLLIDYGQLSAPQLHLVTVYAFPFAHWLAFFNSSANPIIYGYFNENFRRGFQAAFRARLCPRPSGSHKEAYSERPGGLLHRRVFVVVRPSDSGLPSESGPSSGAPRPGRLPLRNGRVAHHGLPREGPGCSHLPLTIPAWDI
T1 sequence (Q9Y5X5 whole entry): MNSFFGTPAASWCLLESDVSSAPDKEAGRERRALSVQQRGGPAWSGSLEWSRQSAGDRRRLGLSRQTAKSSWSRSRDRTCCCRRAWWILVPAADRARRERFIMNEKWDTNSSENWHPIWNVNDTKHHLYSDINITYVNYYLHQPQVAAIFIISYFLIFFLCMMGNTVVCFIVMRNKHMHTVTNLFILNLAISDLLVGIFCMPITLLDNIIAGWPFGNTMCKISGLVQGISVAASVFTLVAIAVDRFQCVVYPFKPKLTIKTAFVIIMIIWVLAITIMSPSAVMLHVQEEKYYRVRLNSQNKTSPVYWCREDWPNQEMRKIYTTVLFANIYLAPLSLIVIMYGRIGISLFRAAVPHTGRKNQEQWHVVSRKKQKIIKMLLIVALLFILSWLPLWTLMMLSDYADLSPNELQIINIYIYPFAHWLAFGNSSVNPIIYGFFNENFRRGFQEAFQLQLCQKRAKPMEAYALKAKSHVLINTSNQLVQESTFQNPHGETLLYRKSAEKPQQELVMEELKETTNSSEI

- Ki [1]: 465 nM
- Ki [2]: 151 nM
- Ratio Ki (Homo sapiens [3]): 3
Compound: N=C(N)NCC(=O)NCC1(CCc2ccccc2)CCN(Cc2ccccc2)CC1

- Ki [1]: 3500 nM
- Ki [2]: 511 nM
- Ratio Ki (Homo sapiens [3]): 6.9
Compound: N=C(N)NCC(=O)NCC1(c2ccccc2)CCN(Cc2ccccc2)CC1

Compound: N=C(N)NCCC(=O)NCC1(Nc2ccccc2)CCN(Cc2ccccc2)CC1
- Ki [1]: 2910 nM
- Ki [2]: 441 nM
- Ratio Ki (Homo sapiens [3]): 6

Compound: N=C(N)NCC(=O)NCC1(Nc2ccc(Cl)c(Cl)c2)CCN(Cc2ccccc2)CC1
- Ki [1]: 409 nM
- Ki [2]: 191 nM
- Ratio Ki (Homo sapiens [3]): 2.1

- Ki [4]: 1690 nM
- Ki [5]: 2910 nM
Compound: N=C(N)NCCC[C@H](N)C(=O)NCC1(Nc2ccccc2)CCN(CCc2ccccc2)CC1

Compound: N=C(N)NCCNC(=O)C1(Nc2ccccc2)CCN(Cc2ccccc2)CC1
- Activity [6]: Dose-dependent effect
- EC50 [6]: 3520 nM
- Emax [6]: 68%
- Ki [1]: 1430 nM
- Ki [2]: 81 nM

Compound: COc1cc(NC2(CNC(=O)CNC(=N)N)CCN(Cc3ccccc3)CC2)cc(OC)c1
- EC50 [7]: > 10000 nM
- Ki [1]: 987 nM
- Ki [2]: 114 nM

- Ki ([5]; cho): 4 nM
Compound: CC(C)C[C@H](NC(=O)[C@H](N)Cc1ccc(O)cc1)C(=O)N(C)[C@@H](Cc1ccccc1)C(=O)N[C@@H](CCC(N)=O)C(=O)N1CCC[C@H]1C(=O)N[C@@H](CCC(N)=O)C(=O)N[C@@H](CCCNC(=N)N)C(=O)N[C@@H](Cc1ccccc1)C(N)=O (H-[dY]L[NMeF]QPQRF-NH2)

- Ki [1]: 205 nM
- Ratio Ki (Homo sapiens [8]): 1.5
- Ki [2]: 316 nM
Compound: N=C(N)NCC(=O)NCC1(Cc2ccc3ccccc3c2)CCN(Cc2ccccc2)CC1

- Selectivity ratio (Homo sapiens [9]): 1.2
Compound: H-SLNFEELKDWGPKNVIKMSTPAVNKMPHSFANLPLRF-NH2

Compound: N=C(N)NCC(=O)NCC1(Nc2ccccc2)CCN(CCc2ccccc2)CC1
- Ki [1]: 330 nM
- Ratio Ki (Homo sapiens [8]): 3.2
- Ki [2]: 1060 nM

Compound: COC(=O)c1ccc(CN2CCC(CNC(=O)CNC(=N)N)(Nc3ccccc3)CC2)cc1
- Ki [1]: 1510 nM
- Ki [2]: 340 nM
- Ratio Ki (Homo sapiens [3]): 4.5

Compound: N=C(N)NCCC[C@H](N)C(=O)NCC1CCN(Cc2ccccc2)CC1
- Ki [4]: 7580 nM
- Ki [5]: > 5000 nM

Compound: COc1cccc(NC2(CNC(=O)CNC(=N)N)CCN(Cc3ccccc3)CC2)c1
- Ki [1]: 884 nM
- Ki [2]: 201 nM
- Ratio Ki (Homo sapiens [3]): 4.4

Compound: N=C(N)NCC(=O)NCC1(Nc2ccccc2)CCN(CC2CCCCC2)CC1
- Ki [1]: 298 nM
- Ratio Ki (Homo sapiens [8]): 5.5
- Ki [2]: 1640 nM

Compound: N=C(N)NCC(=O)NCC1(Nc2ccccc2)CCN(Cc2ccccc2)CC1
- inhibition [10]: Active
- Activity [11]: Active
- EC50 [6]: 22000 nM
- Emax [6]: 83%
- Ki [1]: 405 nM
- Activity [12]: inactive
- Ki [2]: 319 nM
- Emax [13]: 20%
- Activity [14]: inactive
- Activity [15]: Active

- Ki [1]: 84 nM
- EC50 [16]: > 1000 nM
- Ki [2]: 417 nM
Compound: N=C(N)NCC(=O)NCC1(Cc2ccccc2)CCN(Cc2ccccc2)CC1

- Emax [17]: 36%
- Ki [4]: 1050 nM
- Emax [18]: 184%
- Ki [5]: 487 nM
Compound: N=C(N)NCCC[C@H](N)C(=O)NCC1(Nc2ccccc2)CCN(Cc2ccccc2)CC1

Compound: N=C(N)NCC(=O)NCC1(Nc2ccccc2)CCN(Cc2ccc3ccccc3c2)CC1
- Ki [1]: 504 nM
- Ki [2]: 141 nM
- Ratio Ki (Homo sapiens [3]): 3.6

Compound: N=C(N)NCC(=O)NCC1(Nc2cccc3ccccc23)CCN(Cc2ccccc2)CC1
- EC50 [7]: > 10000 nM
- Ki [1]: 309 nM
- Ki [2]: 94 nM

Compound: CN1CCC(CNC(=O)[C@@H](N)CCCNC(=N)N)(Nc2ccccc2)CC1
- Ki [4]: > 5000 nM
- Ki [5]: > 5000 nM

Compound: N=C(N)NCC(=O)NCC1(Nc2ccccc2)CCN(Cc2ccc(Br)cc2)CC1
- Ki [1]: 454 nM
- Ki [2]: 112 nM
- Ratio Ki (Homo sapiens [3]): 4

Compound: N=C(N)NCC(=O)NCC1(Cc2cccc3ccccc23)CCN(Cc2ccccc2)CC1
- EC50 [19]: 645 nM
- Emax [19]: 22%
- Activity [6]: Dose-dependent effect
- EC50 [6]: 2600 nM
- Emax [6]: 56.2%
- Ki [1]: 30 nM
- Ki [2]: 112 nM

Compound: N=C(N)NCC(=O)NCC1(Nc2ccccc2)CCNCC1
- Ki [1]: 2760 nM
- Ki [2]: 15100 nM

- Ki [1]: 82 nM
- Ratio Ki (Homo sapiens [8]): 5.3
- Ki [2]: 432 nM
Compound: N=C(N)NCC(=O)NCC1(Cc2ccc(Cl)c(Cl)c2)CCN(Cc2ccccc2)CC1

- Selectivity ratio (Homo sapiens [9]): 10.1
Compound: H-AGEGLSSPFWSLAAPQRF-NH2

- Selectivity ratio (Homo sapiens [9]): 10.7
Compound: CC(C)C[C@H](NC(=O)[C@H](Cc1ccccc1)NC(=O)[C@H](C)NC(=O)[C@H](CCC(N)=O)NC(=O)[C@@H](N)CO)C(=O)N[C@@H](Cc1ccccc1)C(=O)N[C@@H](CCC(N)=O)C(=O)N1CCC[C@H]1C(=O)N[C@@H](CCC(N)=O)C(=O)N[C@@H](CCCNC(=N)N)C(=O)N[C@@H](Cc1ccccc1)C(N)=O

- Ki [4]: 304 nM
- Ratio Ki (Homo sapiens [8]): 1.6
- Ki [5]: 479 nM
Compound: N=C(N)NCCC[C@H](N)C(=O)NCC1(Nc2ccccc2)CCN(Cc2ccc3ccccc3c2)CC1

Compound: CN1CCC(CNC(=N)N)(Nc2ccccc2)CC1
- Ki [4]: > 5000 nM
- Ki [5]: > 5000 nM

- Ki [4]: 6620 nM
- Ki [5]: 1880 nM
Compound: N=C(N)NCC1(Nc2ccccc2)CCN(Cc2ccccc2)CC1

Compound: N=C(N)NCC1(Nc2ccccc2)CCN(CCc2ccccc2)CC1
- Ki [4]: 2770 nM
- Ki [5]: 2960 nM

Compound: N=C(N)NCC(=O)NCC1(Nc2ccccc2)CCN(Cc2cccc3ccccc23)CC1
- Ki [1]: 129 nM
- Ratio Ki (Homo sapiens [8]): 4.2
- Ki [2]: 538 nM

- Ki [1]: 910 nM
- Ki [2]: 296 nM
- Ratio Ki (Homo sapiens [3]): 3
Compound: N=C(N)NCC(=O)NCC1(Cc2ccc(-c3ccccc3)cc2)CCN(Cc2ccccc2)CC1
